# Source: ChEMBL document CHEMBL3085643, “Synthesis and evaluation in monkey of [(18)F]4-fluoro-N-methyl-N-(4-(6-(methylamino)pyrimidin-4-yl)thiazol-2-yl)benzamide ([(18)F]FIMX): a promising radioligand for PET imaging of brain metabotropic glutamate receptor 1 (mGluR1)” (J Med Chem, 2013)
# Experiments:
# Plasma [1] = experiment: Biodistribution in rhesus monkey plasma at 5.24 mCi, iv after 60 mins by radio-HPLC analysis; type: ADME, organism-based, Macaca mulatta; conditions: in vivo, 1 h
# Method in brief: (§1)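 Single rhesus monkey (7.0 kg) given the radioligand iv (5.24 mCi; 1.4 nmol/kg). Venous blood drawn at 10, 30, 60 and 120 min. Separated plasma analysed by radio-HPLC on a C18 radial-compression column, eluted at 2.0 mL/min with MeOH:H₂O:Et₃N (65:35:0.1). Parent and radiometabolites given as percent of plasma radioactivity; blood-component radioactivity expressed as SUV; decay-corrected.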
# Plasma [2] = experiment: Biodistribution in rhesus monkey plasma assessed as radiometabolite [18F]-E level at 5.24 mCi, iv after 60 mins by radio-HPLC analysis; type: ADME, organism-based, Macaca mulatta; conditions: in vivo, 1 h; method in brief: as §1
# Plasma [3] = experiment: Biodistribution in rhesus monkey plasma assessed as radiometabolite [18F]-D level at 5.24 mCi, iv after 60 mins by radio-HPLC analysis; type: ADME, organism-based, Macaca mulatta; conditions: in vivo, 1 h; method in brief: as §1
# Plasma [4] = experiment: Biodistribution in rhesus monkey plasma assessed as radiometabolite [18F]-C level at 5.24 mCi, iv after 60 mins by radio-HPLC analysis; type: ADME, organism-based, Macaca mulatta; conditions: in vivo, 1 h; method in brief: as §1
# Plasma [5] = experiment: Biodistribution in rhesus monkey plasma assessed as radiometabolite [18F]-B level at 5.24 mCi, iv after 60 mins by radio-HPLC analysis; type: ADME, organism-based, Macaca mulatta; conditions: in vivo, 1 h; method in brief: as §1
# Plasma [6] = experiment: Biodistribution in rhesus monkey plasma assessed as radiometabolite [18F]-A level at 5.24 mCi, iv after 60 mins by radio-HPLC analysis; type: ADME, organism-based, Macaca mulatta; conditions: in vivo, 1 h; method in brief: as §1
# Plasma [7] = experiment: Biodistribution in rhesus monkey plasma at 5.24 mCi, iv after 2 hrs by radio-HPLC analysis; type: ADME, organism-based, Macaca mulatta; conditions: in vivo; method in brief: as §1
# Plasma [8] = experiment: Biodistribution in rhesus monkey plasma at 5.24 mCi, iv measured at 31 mins by radio-HPLC analysis; type: ADME, organism-based, Macaca mulatta; conditions: in vivo; method in brief: as §1
# Blood = experiment: Biodistribution in rhesus monkey whole blood at 5.24 mCi, iv up to 150 mins by radio-HPLC analysis; type: ADME, organism-based, Macaca mulatta; conditions: in vivo, 2 h, in the assay text read “120 mins” for “150 mins”
# Method in brief: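 Venous blood sampled after iv injection of radioligand (5.24 mCi; 1.4 nmol/kg) in one 7.0 kg rhesus monkey. Whole-blood radioactivity was gamma-counted, decay-corrected and expressed as SUV.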
# [9] = Fraction unbound in human plasma by radio-HPLC analysis; type: ADME, cell-free
# [10] = Fraction unbound in rhesus monkey plasma by radio-HPLC analysis; type: ADME, cell-free, Macaca mulatta
# [11] = Metabolic stability in rhesus monkey plasma assessed as compound remaining after 30 mins by radio-HPLC analysis; type: ADME, cell-free, Macaca mulatta; conditions: read-out: Stability
# Method in brief: (§2)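 Radioligand incubated in rhesus monkey whole blood or plasma at room temperature for at least 30 min. Blood lysed with water for 30 s; samples deproteinized with MeCN and spun at 10,000 g. Supernatants analysed by radio-HPLC; precipitates counted to give extraction efficiency. Percent unchanged parent divided by radiochemical purity.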
# [12] = Metabolic stability in rhesus monkey whole blood assessed as compound remaining after 30 mins by radio-HPLC analysis; type: ADME, tissue-based, Macaca mulatta; conditions: read-out: Stability; method in brief: as §2
# [13] = Biodistribution in iv dosed rhesus monkey skull by PET analysis; type: ADME, organism-based, Macaca mulatta; conditions: in vivo
# Method in brief: (§3)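 Baseline brain PET in rhesus monkey: radioligand given intravenously (4.6–6.58 mCi; specific activity 1.67–4.18 Ci/μmol at injection). Ketamine induction (10 mg/kg, i.m.), then 1.6% isoflurane in O₂; head held in a stereotaxic frame. Scan run 120 min in 33 frames (30 s–5 min). Regional uptake taken from regions of interest, cerebellar grey matter delineated by isocontour, expressed as SUV; decay-corrected.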
# Brain [14] = experiment: Biodistribution in iv dosed rhesus monkey brain administered 30 mins prior to […]-challenge by PET analysis; type: ADME, organism-based, Macaca mulatta; conditions: in vivo, 0.5 h, in the assay text read “mGluR5 ligand” for “mGluR1 ligand”
# Method in brief: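 Third rhesus monkey (8.1 kg): the mGluR5-selective ligand MTEP (5 mg/kg) given i.v. 30 min after the i.v. [18F] radioligand. Anesthesia was ketamine then isoflurane, with the head in a stereotaxic frame. A 120-min microPET acquisition in 33 frames was run, and regional washout expressed as SUV.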
# Brain [15] = experiment: Biodistribution in iv dosed rhesus monkey brain administered 30 mins prior to mGluR1 antagonist JNJ-16259685-challenge by PET analysis; type: organism-based, Macaca mulatta; conditions: in vivo, 0.5 h
# Method in brief: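 Displacement challenge in a second rhesus monkey: JNJ-16259685 (3 mg/kg) given i.v. 30 min after the i.v. [18F] radioligand injection. Anesthesia was ketamine 10 mg/kg i.m. then 1.6% isoflurane. The brain was scanned with microPET for 120 min in 33 frames, and regional radioactivity expressed as SUV.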
# Brain [16] = experiment: Biodistribution in iv dosed rhesus monkey brain measured up to 120 mins by PET analysis; type: ADME, organism-based, Macaca mulatta; conditions: in vivo, 2 h
# Method in brief: (§4)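 Baseline scans in rhesus monkey given the [18F] radioligand i.v. (4.6–6.58 mCi; specific activity 1.67–4.18 Ci/μmol at injection). Ketamine 10 mg/kg i.m. induction, then 1.6% isoflurane/98.4% O2, with the head in a stereotaxic frame. microPET Focus 220 scanning for 120 min in 33 frames (30 s–5 min). Regional uptake, including isocontour-delineated cerebellar grey matter, expressed as SUV.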
# Brain [17] = experiment: Biodistribution in iv dosed rhesus monkey brain administered 5 mins post mGluR1 antagonist JNJ-16259685-challenge by PET analysis; type: organism-based, Macaca mulatta; conditions: in vivo
# Method in brief: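 Receptor preblock in the baseline monkey on a separate day: JNJ-16259685 (3 mg/kg) given i.v. 5 min before the i.v. [18F] radioligand (4.6–6.58 mCi). Under ketamine/isoflurane anesthesia in a stereotaxic frame, the brain was scanned with microPET for 120 min in 33 frames. Regional time–activity curves expressed as SUV.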
# [18] = Biodistribution in iv dosed rhesus monkey cerebellum measured at 2 hrs by PET analysis; type: ADME, organism-based, Macaca mulatta; conditions: in vivo; method in brief: as §3
# [19] = Biodistribution in iv dosed rhesus monkey cerebellum measured at 90 mins by PET analysis; type: ADME, organism-based, Macaca mulatta; conditions: in vivo, 1.5 h; method in brief: as §3
# [20] = Biodistribution in iv dosed rhesus monkey anterior cingulate by PET analysis; type: ADME, organism-based, Macaca mulatta; conditions: in vivo; method in brief: as §4
# [21] = Biodistribution in iv dosed rhesus monkey putamen by PET analysis; type: ADME, organism-based, Macaca mulatta; conditions: in vivo; method in brief: as §3
# Hippocampus = experiment: Biodistribution in iv dosed rhesus monkey hippocampus by PET analysis; type: ADME, organism-based, Macaca mulatta; conditions: in vivo; method in brief: as §3
# [22] = Biodistribution in iv dosed rhesus monkey frontal cortex by PET analysis; type: ADME, organism-based, Macaca mulatta; conditions: in vivo; method in brief: as §3
# [23] = Biodistribution in iv dosed rhesus monkey thalamus by PET analysis; type: ADME, organism-based, Macaca mulatta; conditions: in vivo; method in brief: as §3
# [24] = Octanol-sodium phosphate buffer distribution coefficient, log D of the compound at pH 7.4; type: physicochemical
# Method in brief: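 Measured LogD of the [18F]-labelled compound: distribution between n-octanol and 0.15 M sodium phosphate buffer, pH 7.4; n = 6.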
# [25] = Biodistribution in iv dosed rhesus monkey cerebellum measured at 12 mins by PET analysis; type: ADME, organism-based, Macaca mulatta; conditions: in vivo, 0.2 h; method in brief: as §3
# Brain [26] = experiment: Biodistribution in iv dosed rhesus monkey brain measured at 90 mins by PET analysis relative to control; type: ADME, organism-based, Macaca mulatta; conditions: in vivo, 1.5 h; method in brief: as §4
smiles,measurement,setting,value
CNc1cc(-c2csc(N(C)C(=O)c3ccc([18F])cc3)n2)ncn1,Drug uptake,Plasma [1],26%
same,Drug uptake,Plasma [2],21%
same,Drug uptake,Plasma [3],1%
same,Drug uptake,Plasma [4],10%
same,Drug uptake,Plasma [5],23%
same,Drug uptake,Plasma [6],19%
same,Drug uptake,Plasma [7],Active
same,Drug uptake,Plasma [8],31%
same,Drug uptake,Blood,Active
same,fraction unbound,[9],0.0114
same,fraction unbound,[10],0.0123
same,remaining at 0.5 h,[11],98.9%
same,remaining at 0.5 h,[12],98.1%
same,Drug uptake,[13],Not Active
same,Drug uptake,Brain [14],Active
same,Drug uptake,Brain [15],Active
same,Drug uptake,Brain [16],Active
same,Drug uptake,Brain [17],Active
same,SUV,[18],2.8
same,SUV,[19],3.32
same,SUV,[20],2.4
same,SUV,[21],2.5
same,SUV,Hippocampus,2.5
same,SUV,[22],2.7
same,SUV,[23],2.9
same,logD,[24],2.52
same,SUV,[25],5.3
CC(C)Nc1cc(-c2csc(N(C)C(=O)c3ccc([18F])cc3)n2)ncn1,Drug uptake,Brain [26],17%
